Experimental data published in ChEMBL document CHEMBL1137007, “Synthesis of 4-substituted pyrido[2,3-d]pyrimidin-4(1H)-one as analgesic and anti-inflammatory agents” (Bioorg Med Chem Lett, 2009).

Columns and labels:
Rattus norvegicus [1] = experiment: Antiinflammatory activity in rat assessed as inhibition of carrageenan-induced paw oedema at 10 mg/kg, po after 30 mins; type: functional; parameters: scale not given: the % may be the effect or the level left
Procedure, shortened: (§1)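 Rats, six per group, were dosed orally (10 or 20 mg/kg, suspension in 1% carboxymethyl cellulose) before carrageenan paw injection. Paw volume was read by mercury-displacement plethysmography just before and 30 min, 1, 2 and 3 h after carrageenan. %inhibition = 100[1 − (a − x)/(b − y)], with the test group's pre/post volumes set against the vehicle control group's. Reported as mean ± SEM (n = 6) with ANOVA.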

Mus musculus [2] = experiment: Analgesic activity in Wister albino mice at 20 mg/kg, po after 30 mins by tail-flick test
Rattus norvegicus [3] = experiment: Antiinflammatory activity in rat assessed as inhibition of carrageenan-induced paw oedema at 10 mg/kg, po after 1 hr; type: functional; parameters: scale not given: the % may be the effect or the level left; procedure, shortened: as §1
Mus musculus [4] = experiment: Analgesic activity in Wister albino mice at 10 mg/kg, po after 30 mins by tail-flick test
Mus musculus [5] = experiment: Analgesic activity in Wister albino mice at 10 mg/kg, po after 1 hr by tail-flick test
Rattus norvegicus [6] = experiment: Toxicity in Wistar albino rat assessed as ulcer index at 20 mg/kg, ip administered once daily for 3 days; type: organism-based; parameters: dose 20 mg/kg, route intraperitoneal; settings: in vivo, 72 h
Procedure, shortened: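 Wistar albino rats of either sex (150–200 g), six per group, housed at 25 °C, 45–55% RH, 12-h light/dark cycle and acclimatized one week. Dosing was intraperitoneal as a suspension in 10% v/v Tween-80, with a vehicle-only control group. Animals were fasted 36 h, then pylorus-ligated (Shay method) on day 4 and sacrificed 4 h later for ulcer index. Values are mean ± SEM (n = 6), analysed by one-way ANOVA.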

Mus musculus [7] = experiment: Analgesic activity in Wister albino mice at 20 mg/kg, po after 2 hrs by tail-flick test
Rattus norvegicus [8] = experiment: Antiinflammatory activity in rat assessed as inhibition of carrageenan-induced paw oedema at 20 mg/kg, po after 2 hrs; type: functional; parameters: scale not given: the % may be the effect or the level left; procedure, shortened: as §1
Rattus norvegicus [9] = experiment: Antiinflammatory activity in rat assessed as inhibition of carrageenan-induced paw oedema at 20 mg/kg, po after 1 hr; type: functional; parameters: scale not given: the % may be the effect or the level left; procedure, shortened: as §1
Mus musculus [10] = experiment: Analgesic activity in Wister albino mice at 10 mg/kg, po after 3 hrs by tail-flick test
Rattus norvegicus [11] = experiment: Antiinflammatory activity in rat assessed as inhibition of carrageenan-induced paw oedema at 20 mg/kg, po after 30 mins; type: functional; parameters: scale not given: the % may be the effect or the level left; procedure, shortened: as §1
Mus musculus [12] = experiment: Analgesic activity in Wister albino mice at 20 mg/kg, po after 3 hrs by tail-flick test
Rattus norvegicus [13] = experiment: Antiinflammatory activity in rat assessed as inhibition of carrageenan-induced paw oedema at 20 mg/kg, po after 3 hrs; type: functional; parameters: scale not given: the % may be the effect or the level left; procedure, shortened: as §1
Rattus norvegicus [14] = experiment: Antiinflammatory activity in rat assessed as inhibition of carrageenan-induced paw oedema at 10 mg/kg, po after 3 hrs; type: functional; parameters: scale not given: the % may be the effect or the level left; procedure, shortened: as §1
Mus musculus [15] = experiment: Analgesic activity in Wister albino mice at 10 mg/kg, po after 2 hrs by tail-flick test
Mus musculus [16] = experiment: Analgesic activity in Wister albino mice at 20 mg/kg, po after 1 hr by tail-flick test
Rattus norvegicus [17] = experiment: Antiinflammatory activity in rat assessed as inhibition of carrageenan-induced paw oedema at 10 mg/kg, po after 2 hrs; type: functional; parameters: scale not given: the % may be the effect or the level left; procedure, shortened: as §1

SMILES	Activity (Rattus norvegicus [1]) [%]	Activity (Mus musculus [2]) [%]	Activity (Rattus norvegicus [3]) [%]	Activity (Mus musculus [4]) [%]	Activity (Mus musculus [5]) [%]	UI (Rattus norvegicus [6])	Activity (Mus musculus [7]) [%]	Activity (Rattus norvegicus [8]) [%]	Activity (Rattus norvegicus [9]) [%]	Activity (Mus musculus [10]) [%]	Activity (Rattus norvegicus [11]) [%]	Activity (Mus musculus [12]) [%]	Activity (Rattus norvegicus [13]) [%]	Activity (Rattus norvegicus [14]) [%]	Activity (Mus musculus [15]) [%]	Activity (Mus musculus [16]) [%]	Activity (Rattus norvegicus [17]) [%]
Nc1nc(=O)[nH]c2nc3[nH]c(=S)[nH]c(=O)c3c(-c3ccc(N4CCCCC4)cc3)c12	33	48	39	39	43	0.72	53	48	46	33	40	44	35	29	46	51	43
CN1CCN(c2ccc(-c3c4c(=O)[nH]c(=S)[nH]c4nc4[nH]c(=S)sc(=N)c34)cc2)CC1	31	42	32	32	35	0.85	49	46	40	29	39	38	31	22	38	46	37
Nc1nc(=S)[nH]c2nc3[nH]c(=S)[nH]c(=O)c3c(-c3ccc(N4CCOCC4)cc3)c12	33	48	40	42	45	0.67	55	49	46	33	39	46	38	29	49	49	43
Cc1nc2nc3[nH]c(=S)[nH]c(=O)c3c(-c3ccc(N4CCCCC4)cc3)c2c(=O)[nH]1	29	48	33	37	43	0.9	56	41	39	35	36	42	34	26	48	56	34
O=c1[nH]cnc2nc3[nH]c(=S)[nH]c(=O)c3c(-c3ccc(N4CCOCC4)cc3)c12	31	44	36	30	38	0.86	53	46	42	29	39	36	36	29	45	47	38
Nc1ncnc2nc3[nH]c(=S)[nH]c(=O)c3c(-c3ccc(N4CCOCC4)cc3)c12	35	55	40	38	43	0.7	58	49	47	27	43	36	38	30	46	57	42
CN1CCN(c2ccc(-c3c4c(N)ncnc4nc4[nH]c(=S)[nH]c(=O)c34)cc2)CC1	35	50	37	39	43	0.69	58	50	48	36	43	43	38	31	45	58	38
N=c1sc(=S)[nH]c2nc3[nH]c(=S)[nH]c(=O)c3c(-c3ccc(N4CCCCC4)cc3)c12	33	51	38	38	42	0.73	56	46	40	34	37	39	33	25	48	53	39
Nc1ncnc2nc3[nH]c(=S)[nH]c(=O)c3c(-c3ccc(N4CCCCC4)cc3)c12	33	55	39	41	49	0.58	59	48	45	32	42	38	39	32	52	57	40
N#Cc1c(N)nc2[nH]c(=S)[nH]c(=O)c2c1-c1ccc(N2CCOCC2)cc1	41	59	48	45	47	0.54	66	63	61	31	50	43	47	36	53	63	50
CN1CCN(c2ccc(-c3c(C#N)c(N)nc4[nH]c(=S)[nH]c(=O)c34)cc2)CC1	39	67	40	53	60	0.51	72	60	55	44	48	52	37	31	64	68	46
Nc1nc(=S)[nH]c2nc3[nH]c(=S)[nH]c(=O)c3c(-c3ccc(N4CCCCC4)cc3)c12						0.69											
O=c1[nH]cnc2nc3[nH]c(=S)[nH]c(=O)c3c(-c3ccc(N4CCCCC4)cc3)c12	30	40	34	32	36	0.89	55	44	41	33	35	39	32	27	45	50	38
N=c1sc(=S)[nH]c2nc3[nH]c(=S)[nH]c(=O)c3c(-c3ccc(N4CCOCC4)cc3)c12	25	49	28	39	41	0.89	56	42	34	32	30	44	30	21	44	53	31
O=C([O-])Cc1ccccc1Nc1c(Cl)cccc1Cl.[Na+] [DICLOFENAC SODIUM]	32	46	38	37	43	1.65	62	60	52	33	45	39	42	33	45	55	39
